Article PMC2668526 (Bioorganic & medicinal chemistry, 2008)
Where “and” joins values, the source holds several entries; their conditions need not be identical. Equal values may be shown once. Read-outs that look alike come from different tables or passages of the source. Blank lines part the entries; values can stand above or below the molecule they belong to. Where a SMILES comes first, the peptide text is derived from it. The star is where a group is joined. ClAc = O=C(CCl)*; NHOH = ON*

What was measured:
B. germanica PHM = B. germanica PHM inhibition; type: biochemical, Blatella germanica; conditions: for Ki: read-out: Ki,s vs. B. germanica PHM, N-dansyl-Tyr-Val-Gly amidation; for RatKi,s/InsectKi,s: ratio rat PAM Ki,s to B. germanica PHM Ki,s
rat PAM [1] = biological target: T1, rat PAM (Rattus norvegicus, UniProt P14925); test: Bifunctional rat PAM inhibition; type: biochemical
T1 sequence (P14925 36-715 isoform P14925-2 limits assumed): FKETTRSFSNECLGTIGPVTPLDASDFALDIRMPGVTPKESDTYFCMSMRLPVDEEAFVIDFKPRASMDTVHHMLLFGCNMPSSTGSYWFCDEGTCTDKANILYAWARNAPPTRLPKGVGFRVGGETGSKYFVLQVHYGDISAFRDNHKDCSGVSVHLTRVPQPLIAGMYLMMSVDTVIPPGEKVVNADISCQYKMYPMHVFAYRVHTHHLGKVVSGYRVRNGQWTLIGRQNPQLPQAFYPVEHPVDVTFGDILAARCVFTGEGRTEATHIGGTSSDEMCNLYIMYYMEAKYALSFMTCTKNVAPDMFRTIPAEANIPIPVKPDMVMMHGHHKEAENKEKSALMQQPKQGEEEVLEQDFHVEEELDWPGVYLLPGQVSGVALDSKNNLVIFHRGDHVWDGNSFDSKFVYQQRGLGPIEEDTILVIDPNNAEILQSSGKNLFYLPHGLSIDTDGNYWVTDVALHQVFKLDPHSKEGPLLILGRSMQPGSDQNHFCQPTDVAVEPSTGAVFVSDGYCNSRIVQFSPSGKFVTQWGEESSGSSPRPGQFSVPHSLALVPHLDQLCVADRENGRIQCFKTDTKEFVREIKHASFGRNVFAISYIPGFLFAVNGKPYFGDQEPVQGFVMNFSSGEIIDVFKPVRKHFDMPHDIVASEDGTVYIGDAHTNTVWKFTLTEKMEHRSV

PHM = conditions: cited from earlier work; for Km: read-out: KM,app
DU 145 cells = test: Growth of human prostate DU 145 cells; type: cell-based; conditions: for antiproliferative concentration relative to Ki,s for PHM: DU 145 cells vs. in vitro Ki,s
Procedure, shortened: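 DU 145 cells in EMEM (Earle's salts, 2 mM glutamine, 1.0 mM pyruvate, 0.1 mM amino acids, 10% FBS, penicillin/streptomycin). Grown to 80% confluency, trypsinized, seeded at 50,000 cells/well, adhered 24 h. Medium then replaced with or without test compound; 10 μM 4-HPR as positive control. Counted at 8, 24, 48, 72, 96 h: PBS wash, trypsin/EDTA detachment, Trypan blue, hemacytometer viable/non-viable count.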

PAL activity of rat PAM = PAL activity of rat PAM (Rattus norvegicus, UniProt P14925); test: Inhibition of PAL activity; type: biochemical; conditions: read-out: inhibition of PAL activity
Procedure, shortened: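 Recombinant type A rat medullary thyroid carcinoma PAM (1.5–3.0 μg) started reactions at 37.0 °C. Buffer: 100 mM MES/NaOH pH 6.0, 30 mM NaCl, 1% ethanol, 0.001% Triton X-100. Substrate: 2.0 mM (R,S)-α-hydroxyhippuric acid, with 0 or 750 μM test compound. No-enzyme blank included. TFA quench at 20 min. Glyoxylate measured spectrophotometrically against a standard curve.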

rat PAM [2] = biological target: T1, rat PAM; test: Steady-state kinetics of rat bifunctional PAM substrates; conditions: for (V/K)app as percent of the corresponding glycine substrate: D-alanine substrate vs. corresponding glycine substrate; for (V/K)app / Km: O2 consumption, 5.0 mM ascorbate, pH 6.0, 37 °C; for Km: read-out: KM,app; for Rel. (V/K)app: relative to hippuric acid = 1.0
[3] = Ki,s, rat PAM, absence of DMSO, competitive inhibition assumed

Molecule: O=C(O)CSC(=S)c1ccccc1 [compound 64, S-(Thiobenzoyl)thioglycolic acid]
- Ki (B. germanica PHM): 92 ± 10 µM
- Ki (rat PAM [1]; Ki,s, rat PAM, […] DMSO): 49 µM
- Ki (rat PAM [1]; [3]): 39 ± 5 µM

Molecule: CC(NC(=S)c1ccccc1)C(=O)O (stereo not drawn) [compound 59, N-(Thiobenzoyl)-(D,L)-alanine]
- Ki (rat PAM [1]; [3]): 7.2 ± 0.9 µM

Molecule: O=C(NCP(=O)(O)O)c1cccnc1 [compound 80, (Nicotinamidomethyl)phosphonic acid]
- Ki (rat PAM [1]): > 75000 µM
- inhibition of PHM (O2 consumption) (rat PAM [1]; 28 mM compound, 200 μM N-octanoylglycine as substrate): no inhibition

Molecule: O=C(O)COC(=O)Nc1ccccc1 [compound 65, O-(Phenylcarbamoyl)glycolic acid]
- Ki (rat PAM [1]; [3]): 54 ± 4 µM

Molecule: N[C@@H](CCC(=O)N[C@@H](CS)C(=O)NCC(=O)O)C(=O)O [glutathione]
- Km (PHM): 130 µM

Molecule: CC1=C(/C=C/C(C)=C/C=C/C(C)=C/C(=O)Nc2ccc(O)cc2)C(C)(C)CCC1 [4-HPR, N-(4-hydroxyphenyl) retinamide, reference compound]
- effect on cell growth (positive control) (DU 145 cells; DU 145 cells, 10 μM, 48 hr): completely eliminates cell growth

Molecule: O=C(O)CSC(=S)Nc1ccccc1 [compound 61, S-(Phenylthiocarbamoyl)thioglycolic acid]
- inhibition at 750 µM (PAL activity of rat PAM): ~40%
- RatKi,s/InsectKi,s (B. germanica PHM): 1.6
- Ki (B. germanica PHM): 5.4 ± 0.3 µM
- Ki (rat PAM [1]; [3]): 8.6 ± 1.4 µM

Molecule: O=C(O)CSC(=S)Cc1ccccc1 [compound 60, S-(2-Phenylthioacetyl)thioglycolic acid]
- antiproliferative concentration relative to Ki,s for PHM (DU 145 cells): ~ 60 fold and 60–300 fold
- concentration showing significant anti-proliferative effects (DU 145 cells; DU 145 cells, Fig. 2): > 500 µM
- RatKi,s/InsectKi,s (B. germanica PHM): 2.1
- Ki (B. germanica PHM): 3.6 ± 0.6 µM
- Ki (rat PAM [1]; Ki,s, rat PAM, […] DMSO): 13 µM
- Ki (rat PAM [1]; [3]): 7.9 ± 2.8 µM

Molecule: O=C(O)CSC(=S)CCc1ccccc1 [compound 62, S-(3-Phenylthiopropionyl)thioglycolic acid]
- RatKi,s/InsectKi,s (B. germanica PHM): 11
- Ki (B. germanica PHM): 0.87 ± 0.11 µM
- Ki (rat PAM [1]; Ki,s, rat PAM, […] DMSO): 30 µM
- Ki (rat PAM [1]; [3]): 9.4 ± 0.8 µM

Molecule: methyl ester of N-dansyl-Tyr-Val-Gly
- Ki (PHM; read-out: Ki,s, ref 20a): 54 µM

Molecule: CCCCCCCCCCCC(=S)SCC(=O)O [compound 55, S-(Thiolauroyl)thioglycolic acid]
- Ki (rat PAM [1]; [3]): 0.54 ± 0.05 µM

Molecule: C[C@@H](NC(=O)OCc1ccccc1)C(=O)O [compound 53, CBZ-D-alanine]
- (V/K)app as percent of the corresponding glycine substrate (rat PAM [2]): 0.05–0.3%

Molecule: Cc1ccc(C(=S)SCC(=O)O)cc1 [compound 57, S-(4-Methylthiobenzoyl)thioglycolic acid]
- antiproliferative concentration relative to Ki,s for PHM (DU 145 cells): 60–300 fold
- RatKi,s/InsectKi,s (B. germanica PHM): 0.25
- Ki (B. germanica PHM): 14 ± 1 µM
- Ki (rat PAM [1]; [3]): 3.5 ± 0.4 µM

Molecule: O=C(O)CNC(=O)CCCCCc1ccccc1 [compound 50, 6-Phenylhexanoylglycine]
- increase of (V/K)app over hippurate 1 (rat PAM [2]): ~ 30 fold
- ratio of (V/K)app to that of 3-(2-furyl)acryloylglycine 26 (rat PAM [2]): about 70

Molecule: CC(=O)N[C@H](C)C(=O)O [compound 51, Acetyl-D-alanine]
- (V/K)app as percent of the corresponding glycine substrate (rat PAM [2]): 0.05–0.3%

Molecule: 3-Indolylacetylglycine [compound 24]
- (V/K)app (rat PAM [2]): (2.5 ± 0.1) × 10^3 M^−1 s^−1

Molecule: O=C(O)CNC(=O)c1ccccc1O [salicylurate]
- Km (PHM; ref 23b): 860 µM

Molecule: O=C(O)CCSC(=S)Nc1ccccc1 [compound 56, S-(Phenylthiocarbamoyl)-3-mercaptopropionic acid]
- RatKi,s/InsectKi,s (B. germanica PHM): 0.47
- Ki (B. germanica PHM): 5.5 ± 0.8 µM
- Ki (rat PAM [1]; [3]): 2.6 ± 0.7 µM

Molecule: O=C(O)CNC(=O)CCCCCCCc1ccccc1 [compound 46, 8-Phenyloctanoylglycine]
- (V/K)app lower than that of 6-phenylhexanoylglycine 50 (rat PAM [2]): ~ 2.5 fold

Molecule: C[C@@H](NC(=O)c1ccccc1)C(=O)O [compound 52, Benzoyl-D-alanine]
- (V/K)app as percent of the corresponding glycine substrate (rat PAM [2]): 0.05–0.3%

Molecule: 2-Pyridylmercaptoacetylglycine [compound 47]
- (V/K)app (rat PAM [2]): (8.3 ± 0.7) × 10^4 M^−1 s^−1
- Km (rat PAM [2]): 36 ± 4 µM
- Rel. (V/K)app (rat PAM [2]): 13

Molecule: 2-Propylmercaptoacetylglycine [compound 29]
- (V/K)app (rat PAM [2]): (8.2 ± 0.3) × 10^3 M^−1 s^−1
- Km (rat PAM [2]): 220 ± 10 µM
- Rel. (V/K)app (rat PAM [2]): 1.3

Molecule: CC(C#N)(CCC(=O)O)SC(=S)c1ccccc1 (stereo not drawn) [compound 58, S-(Thiobenzoyl)-4-mercapto-4-cyanopentanoic acid]
- Ki (rat PAM [1]; [3]): 5.7 ± 0.4 µM

Molecule: O=C(O)CNC(=O)CNC(=O)CCl [compound 34, Chloroacetyl-Gly-Gly] (ClAc-Gly-Gly-OH)
- (V/K)app (rat PAM [2]): (2.1± 0.1) × 10^4 M^−1 s^−1
- Km (rat PAM [2]): 420 ± 30 µM

The next lines start with results.

- Ki (B. germanica PHM): 56 ± 6 µM
- Ki (rat PAM [1]; [3]): 380 ± 40 µM
Molecule: O=C(O)CSc1ccccc1 [compound 72, S-Phenylmercaptoacetic Acid]
- RatKi,s/InsectKi,s (B. germanica PHM): 6.9

- Ki (rat PAM [1]; [3]): 1500 µM
Molecule: O=C(N[C@H](CO)C(=O)O)c1ccccc1 [compound 76, N-(Benzoyl)-D-serine]

- Ki (rat PAM [1]; [3]): 7900 µM
Molecule: NCC(=O)NNC(=O)OCc1ccccc1 [compound 78, (CBZ-hydrazido)glycine]

- Ki (rat PAM [1]; Ki,s, rat PAM, […] DMSO): 110 ± 20 µM
Molecule: O=C(O)CNC(=S)Nc1ccccc1 [compound 69, N-Phenylthiohydantoic acid]

- Ki (rat PAM [1]; [3]): 69 ± 7 µM
Molecule: O=C(NC(CSC(=O)c1ccccc1)C(=O)O)c1ccccc1 (stereo in doubt) [compound 68, N,S-Dibenzoyl-L-cysteine]

- Ki (rat PAM [1]; [3]): 300 ± 20 µM
Molecule: O=C(NO)c1ccccc1O [compound 71, Salicylhydroxamic acid]

- Ki (rat PAM [1]; [3]): 58 ± 9 µM
Molecule: CC(SC(=S)c1ccccc1)C(=O)O (racemic) [compound 66, S-(Thiobenzoyl)-(R,S)-thiolactic acid]

- Ki (rat PAM [1]; [3]): 1400 µM
Molecule: O=C(NCC[C@H](O)C(=O)O)OCc1ccccc1 [compound 75, (S)-N-CBZ-4-amino-2-hydroxybutyric acid]

- Ki (rat PAM [1]; [3]): 18000 µM
Molecule: O=C(O)CNCc1ccccc1 [compound 79, N-Benzylglycine]

- Ki (rat PAM [1]; [3]): 110 ± 10 µM
Molecule: CCOC(=O)CSC(=S)c1ccc(C)cc1 [compound 70, S-(4-Methylthiobenzoyl)thioglycolic acid ethyl ester]

- Ki (rat PAM [1]; [3]): 1000 µM
Molecule: O=C(O)CONC(=O)c1ccccc1 [compound 73, O-Benzamidoglycolic acid]

- Ki (rat PAM [1]; [3]): 1000 µM
Molecule: CC(C)C[C@H](NC(=O)[C@@H]1CCCN1)C(=O)NCC(=O)NO [compound 74, Pro-Leu-Gly hydroxamic acid] (H-Pro-Leu-Gly-{NHOH})
